# A selection: hits, their analogues and other compounds. The true share with any hit is near 1.8%.
# TCR CD3 inh: human TCR-CD3 binding inhibition; TAMRA-labeled TCR probe fluorescence, biochemical; inhibition, % at 9.4 µM; 0.37% of 360,000 active; in the data active = inhibition above about 19%;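 note: recombinant mutant TCR 2C K166C tagged with TAMRA read by polarization; 0% = receptor in buffer alone and 100% = receptor with positive control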
# HTRA1 inhibitor: blocks human HTRA1 serine peptidase. AID 504803. inhibition, % at 5.96 µM. Q92743. 0.5% of 340,000 active. recombinant HTRA1, FP-rhodamine activity-based probe, fluorescence polarization; in the data active = inhibition above about 36%;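 note: 0% = enzyme with DMSO and 100% = wells lacking enzyme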
# ARNT TACC3 PPI: disruptors of human ARNT/TACC3 interaction; AlphaScreen His-ARNT PAS-B/GST-TACC3 binding, luminescence; TACC3 fragment carries E629A point mutation; inhibition, % at 9.99 µM; 0.66% of 390,000 active; AID 623870;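 active = mean inhibition of replicates at least 50% and at least half of replicates each reaching 50%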;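 note: 0% = complete ARNT plus TACC3 wells and 100% = ARNT alone without TACC3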
# SIAE primary: human SIAE inhibition, primary screen | Q9HAT2 | SIAE FP-Rh probe binding, fluorescence polarization | inhibition, % at 9.66 µM | 0.69% of 370,000 active | AID 1053197;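 active = inhibition above a cutoff: mean of compounds within the control limits plus 3 SD of those, cut at about 17% in these data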;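 note: 0% = plate median of compound wells and 100% = probe without SIAE protein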
# Target sequence (Q9HAT2 whole entry, looked up): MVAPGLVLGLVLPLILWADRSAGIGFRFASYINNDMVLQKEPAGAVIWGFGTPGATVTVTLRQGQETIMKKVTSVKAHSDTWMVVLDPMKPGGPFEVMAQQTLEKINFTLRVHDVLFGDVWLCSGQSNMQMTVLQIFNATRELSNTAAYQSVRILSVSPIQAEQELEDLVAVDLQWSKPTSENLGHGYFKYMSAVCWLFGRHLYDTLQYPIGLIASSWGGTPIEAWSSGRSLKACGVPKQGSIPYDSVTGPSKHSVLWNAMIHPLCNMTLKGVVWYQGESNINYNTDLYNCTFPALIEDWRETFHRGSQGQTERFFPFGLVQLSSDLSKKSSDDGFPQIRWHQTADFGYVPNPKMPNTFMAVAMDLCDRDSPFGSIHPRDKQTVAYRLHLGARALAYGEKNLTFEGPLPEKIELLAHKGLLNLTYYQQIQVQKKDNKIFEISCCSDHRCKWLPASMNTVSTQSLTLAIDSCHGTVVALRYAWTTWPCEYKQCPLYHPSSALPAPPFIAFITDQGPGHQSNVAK
# mABHD4 FP: inhibits mouse alpha/beta hydrolase domain 4; Q8VD66; purified mABHD4, FP-Rh probe fluorescence polarization; inhibition, % at 8.92 µM; 0.54% of 370,000 active;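 active = inhibition exceeding the mean over every tested compound plus 3 SD, cut at about 30% in these data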;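 note: 0% = plate median of compound wells and 100% = S159A mutant with DMSO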
#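 assay system = mABHD4 protein | compound dosing = single nominal dose of 8.92 µM, 0.89% DMSO final | read-out basis = percent inhibition of probe binding, normalized to plate controls | schedule = Enzyme–compound pre-incubation 45 min, then probe 60 min, both 25 °C | detection = fluorescence polarization, excitation 525 nm, emission 598 nm, BODIPY TMR filters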
# SIAE confirm: human SIAE inhibition, confirmation. shares compounds with SIAE primary. SIAE FP-Rh activity-based probe, fluorescence polarization. inhibition, % at 9.66 µM. 13% of 2,300 active;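 active = mean inhibition of the replicates above the hit cutoff set in the primary screen, cut at about 17% in these data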;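 note: 0% = SIAE with DMSO and probe and 100% = probe without SIAE; inhibitors lower polarization as more probe stays unbound to SIAE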
# An asterisk follows results filed as active; . = no result given.
SMILES,TCR CD3 inh,HTRA1 inhibitor,ARNT TACC3 PPI,SIAE primary,mABHD4 FP,SIAE confirm
COc1ccc(NS(=O)(=O)c2cc(N=Nc3c(O)[nH]c(=O)[nH]c3=O)ccc2OC)cc1Br,7,4,.,-4,18,.
COc1ccc(S(=O)(=O)N(C)C[C@@H]2Oc3ccc(NC(=O)c4ccncc4)cc3CC(=O)N([C@@H](C)CO)C[C@@H]2C)cc1,.,.,-3,.,.,.
Oc1c(Br)cc(Br)cc1C=Nc1cccc2ncccc12,15,32,25,22*,19,-3
O=C(c1ccccc1)c1ccncc1,-1,12,-3,28*,-5,4
Cc1noc(C)c1S(=O)(=O)N(C)C[C@H]1Oc2ccc(NS(=O)(=O)c3cn(C)cn3)cc2CC(=O)N([C@H](C)CO)C[C@H]1C,.,.,-5,.,.,.
Nc1ccc(OCc2ccccc2)cc1[N+](=O)[O-],4,1,2,9,6,.
COC(=O)c1sc(N/N=C/c2ccc(C(C)C)cc2)nc1C,6,8,6,23*,4,7
CC(=O)Nc1ccc(C(=O)N/N=C/c2ccccc2OCc2ccccc2)cc1,6,-53,.,-44,-46,.
CC1CCC2(CCC(=O)N2CCCOC(=O)NC(C)(C)C)CC1 (configuration not stated),.,.,.,47*,0,-5
C[C@H]1CCCCO[C@@H](CN(C)Cc2ccncc2)[C@@H](C)CN([C@@H](C)CO)C(=O)c2cc(NS(C)(=O)=O)ccc2O1,.,.,2,.,.,.
CCOc1ccc(NC(=O)CN(C)C(=O)c2c(C)nn(-c3ccccc3)c2Cl)cc1OCC,-1,0,-4,19*,3,0
COc1cc(NC(=O)Nc2nc(C(N)CCc3ccccc3)cs2)cc(OC)c1OC (configuration not stated),-12,.,.,33*,16,22*
CC(=O)Oc1ccc([N+](=O)[O-])cc1N1C(=O)c2ccccc2C1=O,3,2,10,6,10,.
C[C@@H]1CN([C@H](C)CO)C(=O)c2cc(NC(=O)Cc3ccccc3)ccc2O[C@@H](C)CCCCO[C@H]1CN(C)S(=O)(=O)c1ccccc1,.,.,-2,.,.,.
COc1ccc2[nH]c(=O)c(CN(Cc3cccs3)C(=S)Nc3cccc(C)c3)cc2c1,13,-9,.,-32,0,.
NS(=O)(=O)c1ccc(N/N=C/c2cn(-c3ccccc3)nc2-c2cccs2)cc1,-2,-20,-4,23*,-14,3
COc1c(Br)cc(Br)cc1/C=N/NC(=O)c1cccnc1,-2,5,3,-4,-13,.
O=C(CCl)Nc1c(C(=O)Nc2ccc3c(c2)OCCO3)oc2ccccc12,-11,-10,-3,20*,-10,-7
NNc1nc2ccc(Cl)cc2s1,1,19,8,23*,-2,1
Cn1c(SCC(=O)c2ccc3c(c2)OCO3)nnc1-c1ccccn1,1,-4,-1,25*,0,1
C[C@@H]1CCCCO[C@H](CN(C)Cc2ccc(C(=O)O)cc2)[C@@H](C)CN([C@@H](C)CO)C(=O)c2cc(NC(=O)C3CCCCC3)ccc2O1,.,.,1,.,.,.
Nc1ccc(C(=O)N/N=C/c2sc(N3CCOCC3)nc2-c2ccccc2)cc1,-2,11,-3,17*,14,4
C[C@@H]1CN([C@@H](C)CO)S(=O)(=O)c2ccc(-c3ccc(F)cc3)cc2O[C@H]1CN(C)C(=O)Nc1ccccc1F,.,.,-9,.,.,.
CCOc1ccc(NC(=O)Nc2cc(-c3ccccc3)sc2C(=O)OC)cc1,8,0,5,29*,3,-5
c1cc2c3c(cccc3c1)NC(c1ccc3c(c1)OCO3)N2,-2,0,1,28*,5,8
SMILES,TCR CD3 inh,HTRA1 inhibitor,ARNT TACC3 PPI,SIAE primary,mABHD4 FP,SIAE confirm
COCCN(CC(=O)Nc1cccc(C)c1C)C(=O)c1oc2c(Cl)cccc2c1C,1,-18,4,28*,-8,-4
CCCNC(=O)c1ccc2c(=O)c(O)c(-c3ccc(C)cc3)[nH]c2c1,1,7,3,0,12,.
O=C(CSc1nnc(-c2ccco2)o1)NC1CCCCCC1,5,-3,-3,18*,5,-1
CC(=NNC(=S)N1CC2CCC(CC2)C1)c1ccccn1,0,13,.,2,3,.
C=CCNC(=O)c1ccc(-c2nc3ccccc3nc2-c2ccccc2)cc1,3,-24,0,33*,-8,-1
Cc1noc(C)c1NC(=O)Nc1ccc2c(c1)C(=O)N([C@H](C)CO)C[C@@H](C)[C@H](CN(C)C(=O)Nc1c(C)noc1C)OCCCC[C@@H](C)O2,.,.,-1,.,.,.
CCOc1ccc(C=NNc2ccc(S(=O)(=O)Nc3ccccc3C(=O)O)cc2[N+](=O)[O-])cc1OC,.,15,-2,.,.,.
CCC(=O)N[C@@H]1CC[C@@H](CCNS(=O)(=O)c2ccc(Cl)cc2)O[C@@H]1CO,.,.,-5,.,.,.
C[C@@H]1CN([C@@H](C)CO)C(=O)Cc2cc(NC(=O)Nc3cccc4ccccc34)ccc2O[C@H]1CN(C)S(=O)(=O)c1cccs1,.,.,7,.,.,.
COc1ccc(-c2csc(CCN3N=C(C)CC3=O)n2)cc1,4,-14,.,38*,2,6
COc1cccc(N=Cc2c(O)n(-c3cccc(C)n3)c(=O)c3ccccc23)c1,3,-34,-6,-2,-13,.
c1ccc(OCCOCCOc2ccccc2)cc1,-8,-8,28,3,0,.
Cc1ccc(C2(C)NC(=O)N(CC(=O)Nc3ccc(N4CCOCC4)cc3N3CCOCC3)C2=O)cc1 (configuration not stated),4,-1,-13,19*,-3,1
Cc1[nH][nH]c(=O)c1C(c1cc2c(cc1Br)OCO2)c1c(C)[nH][nH]c1=O,-6,5,2,10,11,.
Cc1cc(N=Cc2c(O)n(-c3cccc(C(F)(F)F)c3)c(=O)c3ccccc23)no1,4,-11,-4,21*,2,-8
COc1ccc(OC)c(Nc2nc(NCc3ccco3)c3ccccc3n2)c1,6,23,2,18*,15,11
Cc1ccccc1NS(=O)(=O)c1ccc(C(=O)N2CCN(S(=O)(=O)c3ccccc3)CC2)cc1,4,0,1,19*,3,-7
C[C@@H](c1ccccc1)N1C[C@@H](COCc2ccccc2)Oc2cc(N3CC[C@@H](N(C)C)C3)ccc2S1(=O)=O,3,.,.,18*,19,9
O=C(C=Cc1ccccc1)c1cc(Br)ccc1O,-4,-16,-8,-4,-7,.
COCC(=O)NCc1ccc2c(c1)cc(C)n2C,14,-2,-2,-1,18,.
O=C(O)CSc1c2c(nc3cc(C(=O)N4CCOCC4)ccc13)CCCC2,12,3,3,27*,5,5
O=C(Nc1ccccc1)c1cn2ccccc2n1,12,-6,41,18*,-3,0
CCC1(c2ccc(F)cc2)NC(=O)N(CC(=O)N(C)C2CCS(=O)(=O)C2)C1=O (configuration not stated),-3,7,3,21*,-1,-2
Cn1cnc(S(=O)(=O)Nc2ccccc2C(=O)NCC2CC2)c1,4,2,-3,17*,6,4
